From ChEMBL document CHEMBL1148523, “Synthesis and biological evaluation of novel pyridazinone-based alpha4 integrin receptor antagonists” (J Med Chem, 2006)

Columns and labels:
[1] = biological target: Integrin alpha-4/beta-1 (Homo sapiens, UniProt P05556+P13612); experiment: Inhibition of binding of alpha4beta1 integrin receptor expressed in human Ramos cells to immobilized VCAM1; format: cell-based
[2] = Half life in rat at 3 mg/kg, iv; format: ADME, organism-based; parameters: dose 3 mg/kg, route intravenous; conditions: in vivo
How it was run: (§1)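 Rats were given 3 mg/kg iv or 30 mg/kg by oral gavage (oral vehicle 10% PEG 400 in PBS, pH 7.0-7.5). Heparinized blood was sampled after dosing and the plasma stored at -70 °C. Analysis was by LC-MS-MS with multiple reaction monitoring, using plasma calibration standards of 0.01-10 µM (LOQ 0.01 µM). For ester prodrugs, the parent acid was quantified. AUC was taken after oral dosing and t1/2 after iv dosing.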

[3] = Oral bioavailability in rat at 30 mg/kg, po and 3 mg/kg, iv; format: ADME, organism-based; conditions: in vivo; how it was run: as §1
[4] = AUC in rat at 30 mg/kg, po; format: ADME, organism-based; parameters: dose 30 mg/kg, route oral; conditions: plasma; how it was run: as §1
[5] = biological target: T1, Integrin alpha-4/beta-7 (Homo sapiens, UniProt P13612+P26010); experiment: Inhibition of binding of alpha-4-beta-7 integrin receptor expressed in human K562 cells to immobilized MAdCAM1; format: cell-based
T1 sequence (P13612 whole entry): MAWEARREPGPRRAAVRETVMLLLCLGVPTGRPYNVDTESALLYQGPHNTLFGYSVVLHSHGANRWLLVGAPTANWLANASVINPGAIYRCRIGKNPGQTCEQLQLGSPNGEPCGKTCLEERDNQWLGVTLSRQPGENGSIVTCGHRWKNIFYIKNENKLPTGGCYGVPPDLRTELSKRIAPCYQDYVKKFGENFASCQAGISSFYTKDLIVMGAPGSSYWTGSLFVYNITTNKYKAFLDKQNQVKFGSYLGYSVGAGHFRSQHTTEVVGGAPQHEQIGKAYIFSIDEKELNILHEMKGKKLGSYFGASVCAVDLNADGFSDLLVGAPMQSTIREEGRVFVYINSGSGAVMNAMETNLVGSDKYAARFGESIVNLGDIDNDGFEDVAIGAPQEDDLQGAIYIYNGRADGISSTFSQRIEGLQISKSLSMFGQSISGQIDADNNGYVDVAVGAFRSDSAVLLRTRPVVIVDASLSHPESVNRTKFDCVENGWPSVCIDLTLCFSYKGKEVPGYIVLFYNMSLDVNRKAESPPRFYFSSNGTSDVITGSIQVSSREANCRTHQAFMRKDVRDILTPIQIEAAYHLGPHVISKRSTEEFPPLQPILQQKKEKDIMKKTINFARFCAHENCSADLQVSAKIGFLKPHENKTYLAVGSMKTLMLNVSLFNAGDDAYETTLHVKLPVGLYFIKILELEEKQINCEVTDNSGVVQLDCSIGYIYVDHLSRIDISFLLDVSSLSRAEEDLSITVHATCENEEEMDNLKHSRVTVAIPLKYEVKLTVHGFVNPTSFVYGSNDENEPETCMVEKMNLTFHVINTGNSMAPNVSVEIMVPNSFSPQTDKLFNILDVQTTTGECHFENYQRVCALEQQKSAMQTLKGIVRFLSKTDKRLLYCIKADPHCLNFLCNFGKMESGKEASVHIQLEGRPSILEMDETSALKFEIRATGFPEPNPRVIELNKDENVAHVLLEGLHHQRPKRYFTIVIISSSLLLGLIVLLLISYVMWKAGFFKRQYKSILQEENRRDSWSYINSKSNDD
T1 sequence (P26010 whole entry): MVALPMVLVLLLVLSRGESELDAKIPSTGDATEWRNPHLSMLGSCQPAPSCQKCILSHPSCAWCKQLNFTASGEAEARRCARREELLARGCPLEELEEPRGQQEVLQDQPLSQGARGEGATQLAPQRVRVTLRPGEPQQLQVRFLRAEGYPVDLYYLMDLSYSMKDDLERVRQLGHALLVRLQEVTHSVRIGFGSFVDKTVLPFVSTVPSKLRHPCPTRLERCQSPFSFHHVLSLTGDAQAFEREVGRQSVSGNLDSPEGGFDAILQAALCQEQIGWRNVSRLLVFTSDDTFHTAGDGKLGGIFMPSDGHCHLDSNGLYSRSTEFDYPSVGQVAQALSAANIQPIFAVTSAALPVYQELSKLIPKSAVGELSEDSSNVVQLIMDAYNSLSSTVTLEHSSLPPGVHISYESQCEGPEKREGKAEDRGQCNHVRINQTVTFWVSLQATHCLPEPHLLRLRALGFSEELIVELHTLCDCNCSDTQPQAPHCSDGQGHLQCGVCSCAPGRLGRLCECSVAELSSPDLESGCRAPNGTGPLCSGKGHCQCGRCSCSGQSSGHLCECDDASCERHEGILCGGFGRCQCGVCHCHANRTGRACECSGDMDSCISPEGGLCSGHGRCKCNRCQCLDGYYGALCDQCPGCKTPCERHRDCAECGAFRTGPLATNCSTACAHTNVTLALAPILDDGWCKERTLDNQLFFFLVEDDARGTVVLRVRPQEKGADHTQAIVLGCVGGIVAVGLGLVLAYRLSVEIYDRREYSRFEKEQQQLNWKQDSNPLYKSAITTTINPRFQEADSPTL

[6] = Clearance in rat at 3 mg/kg, iv; format: ADME, organism-based; parameters: dose 3 mg/kg, route intravenous; conditions: in vivo; how it was run: as §1
[7] = Volume of distribution in rat at 3 mg/kg, iv; format: ADME, organism-based; parameters: dose 3 mg/kg, route intravenous; conditions: in vivo, read-out: Vdss; how it was run: as §1
[8] = Inhibition of adhesion of human HL60 cell to TNF-alpha-stimulated HUVEC cells mediated by ELAM1; format: functional, cell-based
[9] = Inhibition of adhesion of human U937 cell to LPS-stimulated HUVEC cells mediated by ICAM1/VCAM1; format: functional, cell-based
[10] = Inhibition of adhesion of human Ramos cell to TNF-alpha-stimulated HUVEC cells mediated by VCAM1; format: functional, cell-based
[11] = tested on: Mus musculus; experiment: Inhibition of DSS-induced colitis in mouse at 60 mg/kg, po after 7 days; format: functional; conditions: 168 h
How it was run: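 Female Balb/c mice, 11-14 weeks old (n = 10/group), drank 5% DSS in tap water ad libitum for 7 days, freshly changed daily. Oral gavage at 60 mg/kg in 10% PEG 400 in D5W, or vehicle alone, began on the day of induction and continued twice daily for 7 days. Colons were then dissected. The macroscopic score combined colon shrinkage, stool consistency and colon damage.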

Sequence of Integrin alpha-4/beta-1 (P05556 whole entry, one chain of several): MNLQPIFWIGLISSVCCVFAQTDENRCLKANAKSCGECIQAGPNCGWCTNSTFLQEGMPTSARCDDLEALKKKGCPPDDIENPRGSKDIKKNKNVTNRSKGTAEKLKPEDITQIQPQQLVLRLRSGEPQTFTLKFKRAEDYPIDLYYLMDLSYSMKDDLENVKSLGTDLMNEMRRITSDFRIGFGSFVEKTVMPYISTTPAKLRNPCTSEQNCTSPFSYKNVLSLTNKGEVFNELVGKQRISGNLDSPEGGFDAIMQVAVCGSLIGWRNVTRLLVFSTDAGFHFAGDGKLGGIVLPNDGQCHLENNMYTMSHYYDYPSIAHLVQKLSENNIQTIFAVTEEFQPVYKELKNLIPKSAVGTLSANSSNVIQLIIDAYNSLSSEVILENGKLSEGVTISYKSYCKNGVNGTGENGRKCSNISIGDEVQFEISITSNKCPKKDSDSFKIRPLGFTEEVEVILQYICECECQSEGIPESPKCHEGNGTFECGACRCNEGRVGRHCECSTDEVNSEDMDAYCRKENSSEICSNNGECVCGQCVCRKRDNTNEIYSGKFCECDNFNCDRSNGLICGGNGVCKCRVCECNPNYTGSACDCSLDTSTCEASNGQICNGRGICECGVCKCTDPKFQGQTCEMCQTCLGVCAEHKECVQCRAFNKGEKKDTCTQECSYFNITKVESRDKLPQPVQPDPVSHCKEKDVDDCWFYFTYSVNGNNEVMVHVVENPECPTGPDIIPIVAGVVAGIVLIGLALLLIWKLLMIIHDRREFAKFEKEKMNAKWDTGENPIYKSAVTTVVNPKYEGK

Structure (SMILES)	IC50 [1]	half-life [2]	bioavailability [3]	AUC [4]	IC50 [5]	other results
CCCN(C(=O)N[C@@H](Cc1ccc(-c2c(OC)cnn(C)c2=O)cc1)C(=O)O)c1ccccc1	> 5000 nM	–	–	–	–	–
COc1cnn(C)c(=O)c1-c1ccc(C[C@H](NC(=O)N(C)CC(C)C)C(=O)OCCO)cc1	–	24 min	14%	47 µM·h	–	–
COC(=O)N[C@@H](Cc1ccc(-c2c(OC)cnn(C)c2=O)cc1)C(=O)O	> 5000 nM	–	–	–	–	–
COc1cnn(C)c(=O)c1-c1ccc(C[C@H](NC(=O)N(C)CC(C)C)C(=O)O)cc1	1800 nM	54 min	3%	5.2 µM·h	–	clearance [6]: 7.8 mL/min/kg; Vd [7]: 0.19 L/kg
COc1cnn(C)c(=O)c1-c1ccc(C[C@H](NC(=O)OC(C)(C)C)C(=O)O)cc1	> 5000 nM	–	–	–	–	–
COc1cnn(C2CCCCC2)c(=O)c1-c1ccc(C[C@H](NC(=O)c2c(Cl)cccc2Cl)C(=O)O)cc1	> 5000 nM	–	–	–	330 nM	–
COc1cnn(Cc2ccccc2)c(=O)c1-c1ccc(C[C@H](NC(=O)c2c(Cl)cccc2Cl)C(=O)O)cc1	–	–	–	–	100 nM	–
COc1cnn(CCO)c(=O)c1-c1ccc(C[C@H](NC(=O)OC(C)(C)C)C(=O)O)cc1	> 5000 nM	12 min	1%	1.6 µM·h	110 nM	clearance [6]: 6 mL/min/kg; Vd [7]: 0.11 L/kg
COc1cnn(C)c(=O)c1-c1ccc(C[C@H](NC(=O)N(C)C)C(=O)O)cc1	> 5000 nM	–	–	–	1500 nM	–
COc1cnn(CCO)c(=O)c1-c1ccc(C[C@H](NC(=O)OC(C)(C)C)C(=O)OCCO)cc1	–	66 min	31%	51 µM·h	–	inhibition in vivo at 60 mg/kg [11]: 54%

The next lines start with results.

IC50 [1]	half-life [2]	bioavailability [3]	AUC [4]	IC50 [5]	Structure (SMILES)	other results
66 nM	–	–	–	–	Cn1ncc(OCCN2CCOCC2)c(-c2ccc(C[C@H](NC(=O)c3c(Cl)cccc3Cl)C(=O)O)cc2)c1=O	–
–	60 min	7%	3.3 µM·h	–	COc1cnn(C)c(=O)c1-c1ccc(C[C@H](NC(=O)c2c(Cl)cccc2Cl)C(=O)OCCO)cc1	–
110 nM	–	–	–	–	Cn1ncc(N2CCCC2)c(-c2ccc(C[C@H](NC(=O)c3c(Cl)cccc3Cl)C(=O)O)cc2)c1=O	–
280 nM	–	–	–	8 nM	Cn1ncc(OC(F)F)c(-c2ccc(C[C@H](NC(=O)c3c(Cl)cccc3Cl)C(=O)O)cc2)c1=O	–
–	12 min	1%	0.5 µM·h	–	COc1cnn(C)c(=O)c1-c1ccc(C[C@H](NC(=O)c2c(Cl)cccc2Cl)C(=O)O)cc1	clearance [6]: 22 mL/min/kg; IC50 [8]: < 5 nM; Vd [7]: 0.4 L/kg; IC50 [9]: 14 nM; IC50 [10]: 43 nM
150 nM	–	–	–	–	Cn1ncc(OC2CCCCC2)c(-c2ccc(C[C@H](NC(=O)c3c(Cl)cccc3Cl)C(=O)O)cc2)c1=O	–
–	42 min	8%	1.7 µM·h	–	COC(=O)[C@H](Cc1ccc(-c2c(OC)cnn(C)c2=O)cc1)NC(=O)c1c(Cl)cccc1Cl	–
170 nM	–	–	–	2 nM	CCOc1cnn(C)c(=O)c1-c1ccc(C[C@H](NC(=O)c2c(Cl)cccc2Cl)C(=O)O)cc1	–
–	–	4%	2.3 µM·h	–	CCOC(=O)[C@H](Cc1ccc(-c2c(OC)cnn(C)c2=O)cc1)NC(=O)c1c(Cl)cccc1Cl	–
130 nM	–	–	–	–	COc1cnn(CCO)c(=O)c1-c1ccc(C[C@H](NC(=O)c2c(Cl)cccc2Cl)C(=O)O)cc1	–
–	–	–	–	49 nM	Cn1ncc(O)c(-c2ccc(C[C@H](NC(=O)c3c(Cl)cccc3Cl)C(=O)O)cc2)c1=O	–
1000 nM	–	–	–	–	COc1cnnc(O)c1-c1ccc(C[C@H](NC(=O)c2c(Cl)cccc2Cl)C(=O)O)cc1	–
